Data set [1] deals with non-transfected HL-1 cells. Nature of the data set: LDH assay, protection from H2O2-induced cell death, untransfected cells. The conditions noted are these: for Protection against H2O2-induced cytotoxicity in non-transfected HL-1 cells: 750 μM H2O2, LDH assay.
Data set [2] relates to A3AR-transfected HL-1 cells. Nature of the data set: LDH assay, protection from H2O2-induced cell death, hA3AR-transfected cells. The format is cell-based, mouse. Conditions: for EC50: read-out: Protection of A3 AR-transfected cells against H2O2, EC50 (lactate dehydrogenase release); for Protection against H2O2-induced cytotoxicity in A3AR-transfected HL-1 cells: 750 μM H2O2; for IC50: HL-1, read-out: Protection from cell death induced by H2O2, transfected cells, IC50.

Data set [3] addresses T1, hA3AR (Homo sapiens, UniProt P0DMS8).
T1 sequence (P0DMS8 1-318): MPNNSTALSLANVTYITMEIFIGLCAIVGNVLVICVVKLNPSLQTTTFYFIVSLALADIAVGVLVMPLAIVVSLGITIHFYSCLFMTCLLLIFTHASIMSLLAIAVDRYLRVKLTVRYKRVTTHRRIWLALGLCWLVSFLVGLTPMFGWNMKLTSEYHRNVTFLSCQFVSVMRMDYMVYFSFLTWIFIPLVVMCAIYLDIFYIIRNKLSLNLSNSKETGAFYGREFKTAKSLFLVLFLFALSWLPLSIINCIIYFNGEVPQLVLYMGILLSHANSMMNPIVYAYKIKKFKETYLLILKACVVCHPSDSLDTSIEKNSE
Nature of the data set: cAMP assay, inhibition of forskolin-stimulated cAMP, CHO cells. It counts as cell-based. The gist of the method:
(§1)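 Stably transfected CHO cells (A1, A2A or A3AR) were seeded overnight at 37 °C, then given DMEM with 50 mM HEPES, 10 μM rolipram, 3 U/ml adenosine deaminase and rising test compound, for 30 min at 37 °C. For A1/A3, 10 μM forskolin was added for 15 min more; A2A plates were incubated 45 min. Cells were lysed in 0.1 M HCl; cAMP by immunoassay at 405 nm.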
(In general: cAMP levels reflect the balance of adenylyl cyclase and phosphodiesterase activity.)

Data set [4] has as its system A3AR-transfected HL-1 cells. Nature of the data set: Luminescent caspase 3/7 assay of H2O2-induced apoptosis. It counts as cell-based, mouse. The conditions noted are these: dendrimer 10 μM 1 h before 400 μM H2O2, 3 h. Put shortly:
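HL-1 cells transfected with hA3AR were seeded at 30,000 cells/well and incubated overnight at 37 °C, then switched to DMEM with Ca/Mg. Dendrimer (10 μM) was added 1 h before H2O2 (400 μM) and kept throughout, with 3 h at 37 °C. An equal volume of Caspase-Glo 3/7 reagent was added for 90 min at room temperature before reading luminescence. Three independent experiments in triplicate, mean ± SD.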

In data set [5] the target is T2, hA2AAR (Homo sapiens, UniProt P29274). Nature of the data set: Radioligand membrane binding, [3H]CGS21680, stably transfected HEK cells. The conditions noted are these: read-out: Binding, Ki app, A2A, dendrimer concentration, mean ± SEM, n = 3.
In data set [6] the target is T1, hA3AR. Kind of data set: Radioligand membrane binding, [125I]AB-MECA, stably transfected CHO cells.
Data set [7] addresses T3, hA1AR (Homo sapiens, UniProt P30542).
T3 sequence (P30542 1-326): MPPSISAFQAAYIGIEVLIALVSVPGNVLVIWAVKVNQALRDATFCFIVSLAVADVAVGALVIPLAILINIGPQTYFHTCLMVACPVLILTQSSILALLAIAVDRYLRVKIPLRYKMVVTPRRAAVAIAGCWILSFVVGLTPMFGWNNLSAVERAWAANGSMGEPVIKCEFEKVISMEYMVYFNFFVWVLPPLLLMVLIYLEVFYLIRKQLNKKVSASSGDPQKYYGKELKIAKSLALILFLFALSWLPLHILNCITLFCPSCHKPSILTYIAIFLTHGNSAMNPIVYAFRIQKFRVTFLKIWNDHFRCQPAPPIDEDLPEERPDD
Kind of data set: Radioligand membrane binding, [3H]CCPA, stably transfected CHO cells. The conditions noted are these: read-out: Binding, Ki app, A1, dendrimer concentration, mean ± SEM, n = 3.

Data set [8] concerns the target T2, hA2AAR. Kind of data set: cAMP assay, stimulation of cAMP, CHO cells. It counts as cell-based. The gist of the method:
as §1

Data set [9] addresses T3, hA1AR. Conditions: read-out: Binding, Ki, A1; [3H]CCPA; previously reported; cited from earlier work.
Data set [10] has as its target T2, hA2AAR. The conditions noted are these: read-out: Binding, Ki, A2A; [3H]CGS21680; previously reported; cited from earlier work.
Data set [11] has as its target T3, hA1AR. Kind of data set: cAMP assay, inhibition of forskolin-stimulated cAMP, CHO cells. The format is cell-based. The gist of the method: as §1
Data set [12] has as its target T1, hA3AR. The conditions noted are these: read-out: Binding, Ki, A3; [125I]AB-MECA; previously reported; cited from earlier work.

“Also recorded” adds a separate entry of the source. Read-outs that look alike come from different tables or passages of the source.

T2 sequence (P29274 whole entry): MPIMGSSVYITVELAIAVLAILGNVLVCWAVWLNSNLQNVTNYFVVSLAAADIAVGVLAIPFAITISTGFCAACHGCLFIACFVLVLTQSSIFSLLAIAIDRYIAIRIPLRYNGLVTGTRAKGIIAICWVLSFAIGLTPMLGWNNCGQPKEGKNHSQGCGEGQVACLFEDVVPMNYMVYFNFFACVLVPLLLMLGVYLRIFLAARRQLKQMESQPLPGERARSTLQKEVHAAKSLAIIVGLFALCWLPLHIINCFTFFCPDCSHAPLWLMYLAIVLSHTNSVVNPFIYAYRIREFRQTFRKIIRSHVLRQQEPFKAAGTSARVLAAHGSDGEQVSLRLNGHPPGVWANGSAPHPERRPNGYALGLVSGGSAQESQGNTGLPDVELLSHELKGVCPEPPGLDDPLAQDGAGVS

For `OC[C@H]1O[C@@H](n2cnc3c(NC4CCCC4)nc(Cl)nc32)[C@H](O)[C@@H]1O` [CCPA, 2-Chloro-N^6-cyclopentyladenosine], the “Protection against H2O2-induced cytotoxicity in non-transfected HL-1 cells” value (“Protection … in non-transfected HL-1 cells” below) in data set [1] is listed as “did not protect”.
A word on the EC50: it is the concentration that produces a half-maximal response. As to `CCNC(=O)[C@H]1O[C@@H](n2cnc3c(N)ncnc32)[C@H](O)[C@@H]1O` [NECA, 5′-N-ethylcarboxamidoadenosine], in [1], the “Protection … in non-transfected HL-1 cells” value is listed as “protected; also recorded: protective”. Moreover, the EC50 in [2] (750 μM H2O2, 4 h) came out at 3.9 µM.
What is called IC50 is the midpoint of a concentration-inhibition curve. For `CCNC(=O)[C@H]1O[C@@H](n2cnc3c(N)nc(NCCc4ccc(CCC(=O)O)cc4)nc32)[C@H](O)[C@@H]1O` [CGS21680, 2-[p-(2-carboxyethyl)phenylethyl-amino]-5′-N-ethylcarboxamidoadenosine], the “Protection … in non-transfected HL-1 cells” value in data set [1] is recorded as “protected; also recorded: protective”. Moreover, in data set [1] (Mus musculus, HL-1, read-out: Protection from cell death induced by H2O2, untransfected cells, IC50), the half-inhibitory concentration (IC50) stood at 7.1 ± 2.4 µM.
Take `CNC(=O)[C@H]1O[C@@H](n2cnc3c(NCc4cccc(I)c4)nc(Cl)nc32)[C@H](O)[C@@H]1O` [Cl-IB-MECA, 2-chloro-N^6-(3-iodobenzyl)-5′-N-methylcarboxamidoadenosine]: in data set [1], the “Protection … in non-transfected HL-1 cells” value is “neither IB-MECA nor Cl-IB-MECA gave protection”. In data set [2] (LDH assay), the “Protection against H2O2-induced cytotoxicity in A3AR-transfected HL-1 cells” value (shortened to “Protection … in A3AR-transfected HL-1 cells”) is on record as “revealed protection”. Moreover, the IC50 in data set [2] (Mus musculus) was determined as 7.9 ± 2.3 µM.
Take PAMAMG5.5-1(AF488-ED) [compound 7]: at hA3AR [3] (10 μM), the “Activity in assay of A3AR-mediated cAMP inhibition at 10 μM” value is “inactive”. Besides, in [4], the “Effect on H2O2-induced apoptosis (caspase 3/7 luminescence)” value is “did not significantly decrease; also recorded: not by 7”.
Turning to “PAMAMG5.5-1(AF488-ED)-60(N-(2-aminoethyl)-ADAC) [compound 8]”, the Ki at hA2AAR [5] was 0.08 ± 0.017 µM; at hA3AR [6] (read-out: Binding, Ki app, A3, [125I]AB-MECA, dendrimer concentration, mean ± SEM, n = 3), 0.015 ± 0.004 µM; on hA1AR [7] it was 0.14 ± 0.065 µM. At hA3AR [6] (versus A1 and A2AARs), the “Selectivity for the A3AR in binding” value was “only slightly selective”. The “Protection … in non-transfected HL-1 cells” value in [1] was “did not show cytoprotection”. In addition, the “Protection … in A3AR-transfected HL-1 cells” value in data set [2] (LDH assay) is on record as “highly potent”. Further, in [2] (A3AR-transfected HL-1 cells, LDH assay), the “IC50 value less than those of monomeric A3AR agonists IB-MECA and Cl-IB-MECA” value is recorded as 100- to 200 fold. On hA3AR [3] (versus A1 and A2AARs), the “Selectivity in assay of adenylate cyclase inhibition / AR activation” value is on record as “nonselective; also recorded: nonselectively”. For the same compound, the “Effect on H2O2-induced apoptosis (caspase 3/7 luminescence)” value in data set [4] is listed as “significantly decreased; also recorded: significant protection”.
For the compound N-(2-Aminoethyl)-ADAC [compound 4], the “Agonist efficacy in cAMP assay, A3AR (inhibition)” value at hA3AR [3] is recorded as “potent full agonist”. In addition, at hA2AAR [8], the “Agonist efficacy in cAMP assay, A2AAR (stimulation)” value is recorded as “potent full agonist”. The results for the Ki on hA1AR [9], on hA2AAR [10] and on hA3AR [12] were 0.043 ± 0.005 µM, 0.3 ± 0.02 µM and 0.0095 ± 0.002 µM, respectively. The “Agonist efficacy in cAMP assay, A1AR (inhibition)” value on hA1AR [11] is given as “potent full agonist”.
For the compound `CCOC(=O)C1=C(C)NC(c2ccccc2)=C(C(=O)OCc2ccccc2)C1C#Cc1ccccc1` (stereo not drawn) [MRS1191], in [2] (MRS1191 10 μM 1 h before IB-MECA 30 μM, 750 μM H2O2, 4 h, transfected HL-1 cells), the “Effect of A3 antagonist on protection afforded by IB-MECA from H2O2-induced cell death” value is listed as “prevented the protection”.
Take `CNC(=O)[C@H]1O[C@@H](n2cnc3c(NCc4cccc(I)c4)ncnc32)[C@H](O)[C@@H]1O` [IB-MECA, N^6-(3-iodobenzyl)-5′-N-methylcarboxamidoadenosine]: the “Protection … in non-transfected HL-1 cells” value in data set [1] is listed as “neither IB-MECA nor Cl-IB-MECA gave protection”. Besides, the “Protection … in A3AR-transfected HL-1 cells” value in [2] (LDH assay) was “revealed protection”. Moreover, the EC50 in [2] (Mus musculus, HL-1, 4 h) was 3.8 µM. In data set [2] (Mus musculus), the IC50 came out at 3.8 ± 1.4 µM.

The values above are taken from publication PMC2880883 (Biochemical pharmacology, 2010).
